Source: PMC12126168 (Drug Design, Development and Therapy, 2025)

Legend:
[1] = Body weight of nude mice after oral administration; type: in vivo; conditions: oral doses 100 mg/kg and 300 mg/kg
various tumor cell lines = assay: Antiproliferative activity on various tumor cell lines; type: cell-based; conditions: read-out: IC50 against a variety of cell lines
In short: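 Cells seeded at 1000 per well in 18 μL medium and pre-incubated 24 h at 37°C, 5% CO2. Test compound in DMSO (final DMSO <0.1%) added at 10 points, 2-fold dilutions from 10 μM, then cultured 72 h. Cell-Titer glo reagent added and […]. Inhibition computed per concentration and IC50 obtained from sigmoid curve fit.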

[2] = Single-dose pharmacokinetics in SD rats; type: in vivo; conditions: after gavage or tail vein injection of V12
In short: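 Male SD rats (240–280 g), 4 groups of 3. Compound in DMSO/castor oil/saline 5%/5%/90%, dosed 1 mg/kg i.v. or 10 mg/kg orally. Blood drawn from fundus venous plexus at 2, 5, 15, 30 min and 1, 2, 4, 8, 24 h into heparin tubes, then centrifuged at 4°C for plasma. Plasma levels measured by LC-MS/MS with non-compartmental analysis.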

| SMILES | body weight of the nude mice [1] | IC50 (various tumor cell lines) | metabolism in vivo [2] |
| --- | --- | --- | --- |
| CONC(=O)c1cccc2c1cc(C)n2-c1nc2c(c(NCc3ccccc3)n1)CCCN2 [V12, 1-(4-(Benzylamino)-5,6,7,8-Tetrahydropyrido[2,3-D]pyrimidin-2-Yl)-N-Methoxy-2-Methyl-1H-Indole-4-Carboxamide] | comparable to that of the control group | < 1000 nM | rapidly metabolizes into V13 |
| Cc1cc2c(C(=O)O)cccc2n1-c1nc2c(c(NCc3ccccc3)n1)CCCN2 [V13, 1-(4-(Benzylamino)-5,6,7,8-Tetrahydropyrido[2,3-D]pyrimidin-2-Yl)-2-Methyl-1H-Indole-4-Carboxylic Acid] | – | < 1000 nM | – |
